# High-throughput results from PubChem.
# CaV13 ICDI inh: Disruptors of the CACNA1D IQ motif to Ca2+-dependent inactivation inhibitor domain association, primary screening, Förster resonance energy transfer in intact living …; HEK cells, CFP/YFP FRET ICDI-IQ, plate reader, 10 min; percent FRET-ratio fall versus neutral wells; inhibition, % at 12.3 µM; actives 0.098% (n = 340,000);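 active means mean replicate inhibition of at least 30% and at least 1% of replicates passing that level; inconclusive means only one of the two criteria is met; inactive means neither criterion is met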;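 further: 0% = median of the neutral control wells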
# FN deposition inh: inhibitors of fibronectin matrix deposition, primary screen, AH1F cells, Alexa488-fibronectin fluorescence, plate reader; AH1F fibroblasts, overnight; inhibition, % at 12.6 µM; actives 0.086% (n = 350,000); AID 743247, 2014;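 active means mean inhibition across replicates of 30% or more, regardless of how many single replicates reach that level; inconclusive means mean under 30% yet at least half of replicates reach 30%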;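 further: positive control wells lacked labelled fibronectin entirely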
#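 Test system: AH1F fibroblast monolayer depositing Alexa488-labelled fibronectin into matrix. Input: 10000 cells per well. Technique: fluorescence, ex 485 nm, em 525 nm. Buffer or medium: DMEM plus 2% serum, read in PBS. Timing: 1 h cell adhesion before compound, then overnight fibronectin incubation. Compound: single dose, pinned. Read-out basis: inhibition from reduced deposited-fibronectin fluorescence.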
# Xi reactivation: activators of inactive X chromosome reactivation, primary screen, imaging, XiGFP fibroblasts, GFP high-content imaging, set 2; XiGFP mouse fibroblasts, % GFP-positive cells imaging, 3 d; cells co-treated with 5-aza-dC sensitizer; scaled so ellipticine positive control = 100%; activation, % at 7.58 µM; actives 0.055% (n = 360,000);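 active means mean normalized replicate activation at least 10% and every replicate at or above 10%; inconclusive means only one of the two criteria met; inactive means mean below 10% and not all replicates reach 10%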;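 further: 0% = median of on-plate neutral control wells and 100% = ellipticine 6 µM median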
#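 Assay system – SV40-immortalized XiGFP fibroblast cells, line 68-5-11 · Buffer or medium – DMEM supplemented with 5-aza-dC as sensitizing agent · Dosing – one concentration, pinned · Benchmarks – positive control ellipticine, 6 µM final · Times – 3 days compound exposure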
# DENV2 CPE: inhibitors of DENV2 cytopathic effect, primary screen, cell-based, plate reader, single concentration; DENV2-infected cells, cytopathic effect rescue; CPE inhibition, % at 9.99 µM; actives 1.7% (n = 350,000); in the data active means CPE inhibition above about 20%, passing the limit was not always enough; inconclusive means no clear call, values can overlap the other calls; tested in BHK-21 cells;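 further: 0% = median of neutral control wells and 100% = median of positive control wells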
# Casp6 inh: human caspase-6 inhibitors, primary screen, biochemical, VEID-R110 fluorescence, single point, set 2; purified caspase-6, Z-VEID-R110 cleavage fluorescence; inhibition, % at 12.5 µM; actives 0.53% (n = 350,000);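 active means mean inhibition across replicates at least about 35%, with every replicate also reaching that limit, limit read from the data; inconclusive means only one of the two criteria met; inactive means neither criterion met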;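 further: 0% = median of neutral control wells and 100% = no fluorescence left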
# Target sequence (P55212 24-179 limits assumed): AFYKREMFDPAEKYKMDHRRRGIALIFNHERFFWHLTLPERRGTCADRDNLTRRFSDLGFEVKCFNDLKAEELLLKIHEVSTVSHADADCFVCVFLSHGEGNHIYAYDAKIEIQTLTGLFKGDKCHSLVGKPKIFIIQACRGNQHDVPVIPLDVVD
# Target sequence (P55212 194-293 limits assumed): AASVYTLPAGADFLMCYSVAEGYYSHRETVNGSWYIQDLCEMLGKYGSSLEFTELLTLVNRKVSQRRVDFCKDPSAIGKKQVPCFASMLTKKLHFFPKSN
# An asterisk follows results filed as active; ? = inconclusive; / = no result given. Most compounds without a hit are left out; they make up all but 2% or so of the library.
SMILES,CaV13 ICDI inh,FN deposition inh,Xi reactivation,DENV2 CPE,Casp6 inh
C[C@H]1CN([C@@H](C)CO)C(=O)Cc2cc(NS(=O)(=O)c3ccccc3)ccc2O[C@@H]1CN(C)CC1CCCCC1,/,/,0,0,1
COc1cccc(NC(=O)N[C@H]2CC[C@H](CC(=O)Nc3ccc(-c4ccccc4)cc3)O[C@H]2CO)c1,/,-16,3,-6,-1
O=S(=O)(c1ccc(F)cc1)N1[C@@H]2CNC[C@H]1C2c1ccc(-c2ccccc2)cc1 (stereo partly drawn),/,-3,0,-7,-2
c1ccc2c(C[C@@H]3CNCCN3CCCCC3CCCCC3)cccc2c1,-4,21,0,24*,-3
CCOc1ccc(Nc2nc(N3CCOCC3)nc(N3CCOCC3)n2)cc1,-1,8,0,15,41*
O=C(NCc1cc(C(F)(F)F)ccc1Cl)c1cccc2c1C(=O)c1ccc(Cl)cc1S2(=O)=O,36*,-8,0,-2,0
CCC(=O)N1CCC2(CC1)CN(Cc1nccs1)[C@H](CO)c1c2c2ccc(OC)cc2n1C,/,/,0,11,/
C/C=C/c1ccc([C@H]2[C@H](CO)N(C(=O)c3cnccn3)C23CN(C(=O)C2CC2)C3)cc1,/,-2,0,33*,-3
COc1ccc([C@H]2C/C=C\C[C@H](c3ccc(F)cc3)NC(=O)CCC(=O)N2)c(OC)c1,/,-14,0,/,/
COc1ccc([Si](C)(C)[C@H]2[C@H](CCn3cc(CCO)nn3)O[C@@]3(C(=O)N(C)c4c(Br)cc(C)cc43)[C@@H]2C)cc1,/,/,/,-2,1
Cc1c(Cl)cccc1NC(=O)CSc1sc2c(O)cc(=O)[nH]c2c1C#N,-3,3,0,-6,33
CSc1ccc(Cl)c(C(=O)NCCOc2cc(C)ccc2C(C)C)c1,-7,/,/,1,1
C[C@H]1CCCCO[C@H](CN(C)S(=O)(=O)c2cccs2)[C@@H](C)CN([C@@H](C)CO)C(=O)c2cc(NC(=O)c3ccccc3)ccc2O1,/,/,0,36*,/
C[C@@H]1CN([C@@H](C)CO)C(=O)c2cc(C#CC3(O)CCCC3)cnc2O[C@H]1CN(C)C(=O)Cc1ccncc1,/,/,-1,-10,-7
CN(C)c1ccc(-c2[nH][nH]c(=O)c2NC(=O)c2ccccn2)cc1,-2,-7,0,3,99*
C[C@@H]1CCCCO[C@H](CN(C)CC2CC2)[C@H](C)CN([C@H](C)CO)C(=O)c2cc(NS(=O)(=O)c3ccccc3)ccc2O1,/,/,0,-1,-1
CCCC#Cc1cnc2c(c1)C(=O)N([C@H](C)CO)C[C@@H](C)[C@@H](CN(C)C(=O)c1ccccc1)O2,/,-8,0,13,-2
COC(=O)C1=C(C)N(Cc2ccccc2)C(=NCCN2CCOCC2)N[C@H]1CCc1ccccc1,-4,9,0,44*,-1
NC(=O)c1cc2ccc(O)cc2oc1=NCc1ccccc1,33*,/,/,10,8
Cc1cnc(CNC(=O)C2CCC(=O)N(Cc3ccc(Cl)cc3)C2)[nH]1 (stereo not drawn),/,/,0,72*,0
CCN1C(=O)/C(=C\c2cn(-c3ccccc3)nc2-c2cccnc2)SC1=S,-2,4,0,5,2
C[C@H](CO)N1C[C@H](C)[C@@H](CN(C)Cc2ccc3c(c2)OCO3)Oc2ccc(NS(=O)(=O)c3cn(C)cn3)cc2CC1=O,/,-5,0,45*,/
O=c1c2ccccc2oc2ccc(NCCCn3ccnc3)cc12,-12,-7,0,2,-1
O=C(C[C@H]1C=C[C@@H](NC(=O)C2CCC2)[C@@H](CO)O1)NCC1CC1,/,0,0,58*,-1
CN(C)C(=O)c1ccc(-c2ccc([C@H]3[C@@H](C#N)N(C(=O)C4CCCC4)[C@H]3CO)cc2)cc1,/,1,0,22*,-3
